High-throughput results: PubChem BioAssay, The Scripps Research Institute Molecular Screening Center
Hits are enriched below; roughly 1.8% of the tested compounds scored in any of these assays.
NPY Y1 blocker: blocks the human neuropeptide Y Y1 receptor. inhibition, % at 3.6 µM. P25929. actives 1% (n = 200,000). HEK293-CNG Y1 cells, membrane potential fluorescence; NPY at EC95, then isoproterenol;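 active means inhibition above the campaign mean inhibition of all tested compounds plus 3 SD, cut at about 20% in these data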;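 further: 0% = DMSO wells given NPY plus isoproterenol and 100% = isoproterenol alone without NPY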
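System: HEK293 cells with Y1 receptor plus CNG channel / Probe or stimulus: NPY 25 nM then isoproterenol 1 µM plus Ro 20-1724 25 µM / Compound: one concentration, 3.6 µM, in 0.4% DMSO / Schedule: compound incubation 1 h at room temperature, readout 45 min post-stimulation / Measured by: membrane potential fluorescence / Read-out: % inhibition of NPY effect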
NPY Y2 blocker: NPY-Y2 (human) receptor antagonism. NPY-Y2 expressing cells, antagonist mode. inhibition, % at 2.7 µM. actives 0.99% (n = 140,000);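 further: 0% = vehicle with agonist challenge and 100% = reference antagonist with challenge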
Target sequence (P49146 whole entry, looked up): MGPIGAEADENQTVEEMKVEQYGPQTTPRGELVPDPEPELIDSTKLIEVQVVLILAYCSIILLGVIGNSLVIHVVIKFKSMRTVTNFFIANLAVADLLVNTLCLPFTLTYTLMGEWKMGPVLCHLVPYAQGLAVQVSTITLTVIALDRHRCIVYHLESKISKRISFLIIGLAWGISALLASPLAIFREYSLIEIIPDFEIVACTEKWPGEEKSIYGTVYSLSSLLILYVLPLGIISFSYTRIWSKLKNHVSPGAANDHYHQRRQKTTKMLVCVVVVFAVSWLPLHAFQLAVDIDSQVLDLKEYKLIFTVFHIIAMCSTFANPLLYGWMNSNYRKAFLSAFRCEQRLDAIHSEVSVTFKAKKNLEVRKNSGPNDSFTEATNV
NPY-Y2 PAM-ag: potentiates or activates human NPY-Y2 receptor; activation, % at 3.6 µM; actives 0.45% (n = 220,000); P49146; cells expressing NPY-Y2, potentiator/agonist read-out; AID 1359; in the data active means activation above about 27%;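 further: cells stimulated with NPY near EC25 plus isoproterenol at EC100; 0% = vehicle plus submaximal agonist and 100% = vehicle plus saturating agonist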
NPY-Y1 PAM-ag: human NPY-Y1 potentiation or agonism, primary screen | P25929 | NPY-Y1 expressing cells, potentiator/agonist activation | activation, % at 3.6 µM | actives 0.37% (n = 220,000) | AID 1304; in the data active means activation above about 33%, passing the limit was not always enough;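 further: cells stimulated with NPY at EC10 then isoproterenol at EC100; 0% = low agonist plus stimulus and 100% = saturating agonist plus stimulus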
NPY-Y1 ant conf: human NPY-Y1 antagonism, confirmation | AID 1254 | HEK293-CNG NPY-Y1, membrane potential fluorescence, cAMP; NPY challenge against isoproterenol-raised cAMP | shares compounds with NPY Y1 blocker | actives 21% (n = 1,200) | inhibition, % at 3.6 µM; in the data active means inhibition above about 20%;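 further: 0% = vehicle with agonist plus stimulus and 100% = stimulus alone without agonist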
NPY2 antag ctr: human NPY-Y2 antagonism in NPY-Y1 counter-screen. shares compounds with NPY Y1 blocker. HEK293 NPY-Y2 CNG membrane potential fluorescence; cells given NPY, then isoproterenol. inhibition, % at 3.6 µM. actives 28% (n = 1,200). AID 1255;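 further: 0% = DMSO with agonist challenge and 100% = reference antagonist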
NPY-Y2 confirm: human NPY-Y2 potentiation or agonism, confirmation. shares compounds with NPY-Y2 PAM-ag. cell-based NPY-Y2 potentiator/agonist assay. activation, % at 3.6 µM. actives 20% (n = 450). AID 1539; in the data active means activation above about 33%
NPY-Y1 counter: NPY-Y1 potentiation or agonism as NPY-Y2 counter-screen; shares compounds with NPY-Y2 PAM-ag; Y1 HEK293-CNG cells, membrane potential fluorescence; activation, % at 3.6 µM; actives 20% (n = 450); AID 1651; in the data active means activation above about 45%;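 further: cells stimulated with submaximal NPY then isoproterenol with phosphodiesterase inhibitor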
NPY-Y1 ag 2: human NPY-Y1 agonism as NPY-Y2 potentiator counter-screen. shares compounds with NPY-Y2 PAM-ag. HEK293 Y1-CNGC, membrane potential fluorescence. activation, % at 3.6 µM. actives 37% (n = 450). AID 1702;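 active means activation above the mean of DMSO-only control wells plus 3 SD, cut at about 18% in these data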;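 further: cells stimulated with 1 µM isoproterenol plus the PDE inhibitor Ro 20-1724; 0% = isoproterenol with DMSO and no NPY and 100% = 40 nM NPY; Y1 agonists lower the membrane potential dye signal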
CNGC inhibitor: counter-screen for NPY-Y2 potentiators: inhibitors of CNG channel activity; shares compounds with NPY-Y2 PAM-ag; HEK293-CNG parental, isoproterenol cAMP, membrane potential fluorescence; inhibition, % at 3.6 µM; actives 32% (n = 450); AID 1703;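 active means inhibition above the control-well mean plus 3 SD of those wells, cut at about 22% in these data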;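 further: 0% = DMSO with isoproterenol and 100% = DMSO without isoproterenol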
NPY-Y2 ag 2: counter-screen for NPY-Y2 potentiators: agonists of human NPY-Y2; shares compounds with NPY-Y2 PAM-ag; HEK293 Y2/CNGC cells, membrane potential fluorescence, agonist mode; activation, % at 3.6 µM; actives 56% (n = 450); AID 1710;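 active means activation above the mean of solvent-only control wells plus 3 SD, cut at about 10% in these data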;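 further: cells stimulated by isoproterenol with no NPY added so direct agonism is tested; 0% = DMSO with isoproterenol alone and 100% = NPY at EC100 plus isoproterenol; agonism lowers probe fluorescence through less cAMP and CNG channel opening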
* = called active by the depositor; . = no result shown. Unless noted, no stated cut-off is given here; in the data, active means inhibition above about 17%; inactive means the rest.

SMILES	NPY Y1 blocker	NPY Y2 blocker	NPY-Y2 PAM-ag	NPY-Y1 PAM-ag	NPY-Y1 ant conf	NPY2 antag ctr	others
COc1ccccc1OCCOCCOc1c(C)cc(C)cc1Br	24*	11	-9	-33	12	10
O=C(OCC1CC(c2ccccc2Cl)=NO1)c1ccc(Br)cc1 (stereo unspecified)	-1	10	-8	8	.	.
CC(/C=N/NC(=O)c1n[nH]c2c1CCC2)=C\c1ccccc1	22*	5	-28	-16	7	17*
Cc1c(C)n(Cc2ccccc2)c2ccc(C(=O)OCCCN(C)C)cc12	22*	.	-14	-5	29*	37*
Cc1cc2cc(CNC(=O)Cc3ccc([N+](=O)[O-])cc3)ccc2[nH]1	-6	.	7	9	.	.
COc1ccccc1CCNC(=O)c1nc(-c2cccs2)no1	24*	.	-18	-11	8	5
Cc1cc(C)c(OCC(=O)Nc2nnc(-c3ccco3)o2)c(C)c1	31*	.	-10	-17	10	11
CCOC(=O)c1cnc(-n2nc(C)cc2C)nc1NC	10	1	-8	-19	.	.
O=C(c1sc2cc([N+](=O)[O-])ccc2c1Cl)N1CCOCC1	-4	1	11	13	.	.
Cc1ccc(-n2ncc3c(SCc4cccnc4)ncnc32)c(C)c1	25*	.	33*	-9	13	6	NPY-Y2 confirm=-17;NPY-Y1 counter=-60;NPY-Y1 ag 2=-50;CNGC inhibitor=-27;NPY-Y2 ag 2=-23
O=C(COc1ccc(Cl)cc1)Nc1nnc(C2=COCCO2)o1	22*	.	-32	-19	10	7
Cc1cc([N+](=O)[O-])cc(C)c1OCC(=O)N/N=C/c1ccc(OC(=O)c2ccccc2Br)cc1	1	0	17	13	.	.
COc1cc(C(=O)N/N=C/c2sccc2C)cc(OC)c1OC	50*	.	-5	1	3	12
Cc1ccc(C(C)C)c(OCc2n[nH]c(=S)o2)c1	23*	.	-23	-9	6	10
COc1ccc(-c2n[nH]c(C)c2-c2cnn(-c3ccccc3)c2)c(O)c1C	-2	2	-22	-8	.	.
Nc1ccccc1OCCOCCOCCOc1ccccc1N	4	1	-27	-4	.	.
OC(COc1ccc(CNCCc2ccc(C(F)(F)F)cc2)cc1)CN1CCCCC1 (stereo unspecified)	25*	.	-17	-17	16	18*
Cn1c(C(=O)N(Cc2ccccc2)Cc2ccccn2)cc2sccc21	-1	11	12	16	.	.
Cc1c(C)n(C(=O)CN2CCC(C(N)=O)CC2)c2ccccc12	1	-1	-11	1	.	.
COc1ccc(N(CC(=O)NCc2ccccc2)S(=O)(=O)c2c(C)nn(C)c2C)cc1	4	2	-5	1	.	.
COc1cccc(C2=NOC(C(=O)NCc3ccccc3)C2)c1 (stereo unspecified)	45*	10	-39	-30	17	28*
COC(=O)c1ccc(N(C(=O)CNC(=O)c2ccco2)C(C(=O)NC2CCCC2)c2ccco2)cc1 (stereo unspecified)	-2	2	-17	-7	.	.
COc1cnc(-c2ccccn2)nc1Oc1ccc(Cl)c2ccccc12	25*	15	-61	-48	15	22*
COc1ccc(CSc2n[nH]c(C)n2)cc1Br	-2	-2	14	7	.	.
CCOC(=O)c1[nH]c(C)c(C(=O)N2CCc3ccccc32)c1C	32*	5	-10	-14	0	9
SMILES	NPY Y1 blocker	NPY Y2 blocker	NPY-Y2 PAM-ag	NPY-Y1 PAM-ag	NPY-Y1 ant conf	NPY2 antag ctr	others
CCOc1ccccc1N1CCN(c2nc3ccccc3nc2C(C#N)C(=O)OC)CC1 (stereo unspecified)	1	2	-13	3	.	.
Cc1ccc(N2CCN(/N=C/c3ccccc3)CC2)cc1	6	.	-12	-25	.	.
Cc1cc(C)nc(NC(=O)c2cc(Br)ccc2Cl)n1	0	.	-2	-41	.	.
CN(C)S(=O)(=O)c1ccc(C(=O)Nc2ccc(CCC(=O)N3CCCC3)cc2)cc1	1	5	-3	10	.	.
Cc1ccc2c(CSc3nnc4ccccn34)cc(=O)oc2c1C	0	4	-8	10	.	.
COc1cccc(C2=NOC(C(=O)NCc3ccco3)C2)c1 (stereo unspecified)	11	3	-10	-13	.	.
Cc1ccc(-n2c(-c3cnccn3)n[nH]c2=S)cc1	0	.	-18	-5	.	.
O=C(O)c1cc2c(ccc3ccccc32)o1	32*	14	-21	-30	13	15
COc1ccc(C2C(C(=O)c3sc(C)nc3C)=C(O)C(=O)N2CCCn2ccnc2)cc1OC (stereo unspecified)	1	1	17	12	.	.
CC(C)c1ccccc1NC(=S)NCc1ccncc1	-3	.	4	22	.	.
O=C(NN1C(=O)C2C3C=CC(C4CC34)C2C1=O)c1cccc(Br)c1 (stereo unspecified)	.	.	12	9	.	.
COc1ccc(-c2c[n+](CC(=O)OC3CC(C)CCC3C(C)C)c3n2CCC3)cc1 (stereo unspecified)	75*	.	-7	-47	61*	35*
CCOC(=O)C(CO)(NC(C)=O)C(=O)OCC	25*	11	-13	0	9	7
CC(C)Oc1ccc(C(=O)Nc2cccc3cccnc23)cc1	22*	.	-25	-20	16	24*
Cc1cc(C)c2c(CN3CCN(Cc4ccc5c(c4)OCO5)CC3)cc(=O)oc2c1C	-2	5	3	-1	.	.
